Measurements collected from several papers.
Each line is one published result; the experiments were not run side by side.
DRD3: D(3) dopamine receptor (DRD3, Homo sapiens, UniProt P35462)
USP51: Ubiquitin carboxyl-terminal hydrolase 51 (USP51, Homo sapiens, UniProt Q70EK9)
Slc6a1: Sodium- and chloride-dependent GABA transporter 1 (Slc6a1, Rattus norvegicus, UniProt P23978)
CA12: Carbonic anhydrase 12 (CA12, Homo sapiens, UniProt O43570)
Lyn: Tyrosine-protein kinase Lyn (Lyn, Mus musculus, UniProt P25911)
SLC6A3: Sodium-dependent dopamine transporter (SLC6A3, Homo sapiens, UniProt Q01959)

SMILES	target	read-out	mode	method	cell line	concentration	inhibition [%]
CC(=O)O[C@H]1[C@H](O[C@@H]2[C@@H](O)[C@@H](O)[C@H](Oc3c(-c4ccc(O)cc4)oc4cc(O)cc(O)c4c3=O)O[C@H]2C)O[C@H](CO)[C@@H](O)[C@@H]1O	Aromatase (CYP19A1, Homo sapiens, UniProt P11511)	enzyme activity	inhibitor			20 µg/mL	58
O=C1CC(N2CCN(Cc3ccccc3)CC2)C(=O)N1c1ccc2c(c1)OCCO2 (centres unmarked)	DRD3	enzyme activity	inhibitor			10 µM	-26
Nc1ncnc2c1ncn2[C@@H]1O[C@H](CO)C[C@H]1O	USP51	enzyme activity	inhibitor			5 µM	24
O=C(c1ccc(F)cc1)N(Cc1ccccc1)C1CCCCC1	Slc6a1	transporter uptake				10 µM	4
CCOC(=O)C1CSc2[nH]c(=O)sc2C1c1cn(-c2ccccc2)nc1-c1ccc(OC)cc1 (centres unmarked)	CA12	enzyme activity	inhibitor	absorbance		10 nM	17.1
CCCOC(=O)c1cc(O)c(O)c(O)c1	USP51	enzyme activity	inhibitor			5 µM	97
O=C(Nc1ccc(S(=O)(=O)N2CCC(Cl)CC2)cc1)c1ccc([N+](=O)[O-])o1	Slc6a1	ligand displacement		radioligand		10 µM	17
CCOC(=O)C1CSc2[nH]c(=O)sc2C1c1cn(-c2ccccc2)nc1-c1ccc(Cl)cc1 (centres unmarked)	CA12	enzyme activity	inhibitor	absorbance		10 nM	27.6
Cc1ccc(Nc2nccc(N(C)c3ccc4c(C)n(C)nc4c3)n2)cc1S(N)(=O)=O	Lyn	enzyme activity	inhibitor			10 µM	97
O=c1cc(-c2ccccc2)oc2cc(O)c(O)c(O)c12	USP51	enzyme activity	inhibitor			5 µM	95
c1ccc(CCCC2CCN(CCCn3nnnc3C(c3ccccc3)c3ccccc3)CC2)cc1	SLC6A3	transporter uptake	inhibitor		HEK293	1 µM	30.4
C=C1C[C@@]2(O)O[C@@]3(C[C@H]2C(C)C)[C@@H](C)CC[C@@H]13	USP51	enzyme activity	inhibitor			5 µM	11
CNC(=O)c1cc(Oc2ccc(NC(=O)Nc3ccc(Cl)c(C(F)(F)F)c3)cc2)ccn1	Lyn	enzyme activity	inhibitor			0.3 µM	37
Oc1cccc(Nc2nc(-c3ccc(F)cc3F)cs2)c1	Peroxisome proliferator-activated receptor gamma (PPARG, Homo sapiens, UniProt P37231)	cell-free assay				10 µM	86.5
N#CC1CSc2[nH]c(=O)sc2C1c1cn(-c2ccccc2)nc1-c1ccc(Br)cc1 (centres unmarked)	CA12	enzyme activity	inhibitor	absorbance		10 µM	84.7
Fc1ccc(C(c2ccc(F)cc2)c2nnnn2CCCCN2CCC(CCCc3ccccc3)CC2)cc1	SLC6A3	transporter uptake	inhibitor		HEK293	1 µM	53.4
O=c1c(-c2ccc(O)cc2)coc2cc(O[C@@H]3O[C@H](CO)[C@@H](O)[C@H](O)[C@H]3O)ccc12	USP51	enzyme activity	inhibitor			5 µM	39
Clc1ccc(C(c2ccccc2)c2nnnn2CCCCN2CCN(CC=Cc3ccccc3)CC2)cc1 (centres unmarked)	SLC6A3	transporter uptake	inhibitor		HEK293	1 µM	82.2
O=C1NC(=S)C(=Cc2cn(-c3ccccc3)nc2-c2ccc(Br)cc2)S1	CA12	enzyme activity	inhibitor	absorbance		0.1 µM	11.1
CCN(CC)CCNC(=O)c1c(C)[nH]c(/C=C2\C(=O)Nc3ccc(F)cc32)c1C	Lyn	enzyme activity	inhibitor			0.3 µM	40
CC(C)(COP(=O)(O)OP(=O)(O)OC[C@H]1O[C@@H](n2cnc3c(N)ncnc32)[C@H](O)[C@@H]1OP(=O)(O)O)[C@@H](O)C(=O)NCCC(=O)NCCS	Histone acetyltransferase KAT2A (KAT2A, Homo sapiens, UniProt Q92830)	enzyme activity	inhibitor	mobility shift		10 µM	29

SMILES	target	read-out	mode	method	cell line	concentration	inhibition [%]
CC(O)c1ccc(-c2ccc(CNCCc3ccc(S(N)(=O)=O)cc3)o2)cc1 (centres unmarked)	DRD3	enzyme activity	inhibitor			10 µM	-9.5
Clc1ccc(C(c2ccccc2)c2nnnn2CCCCN2CCC(Cc3ccc(Cl)c(Cl)c3)CC2)cc1 (centres unmarked)	SLC6A3	transporter uptake	inhibitor		HEK293	1 µM	67.8
O=C(c1cccc(Cl)c1)N1CCN(CCNc2cc(=O)oc3ccccc23)CC1	DRD3	enzyme activity	inhibitor			10 µM	-11.3
COc1ccc([C@@H]2CC(=O)c3c(O)cc(O[C@@H]4O[C@H](CO[C@@H]5O[C@@H](C)[C@H](O)[C@@H](O)[C@H]5O)[C@@H](O)[C@H](O)[C@H]4O)cc3O2)cc1O	USP51	enzyme activity	inhibitor			5 µM	30
Fc1ccc(C(c2ccc(F)cc2)c2nnnn2CCCCN2CCC(c3ccccc3)CC2)cc1	SLC6A3	transporter uptake	inhibitor		HEK293	1 µM	94.6
COc1ccc(C(C)=O)c(O)c1	USP51	enzyme activity	inhibitor			5 µM	18
CCOc1ccc(CNCC(O)c2ccccc2)cc1Br (centres unmarked)	DRD3	enzyme activity	inhibitor			10 µM	11.4
CCOC(=O)C1CSc2[nH]c(=O)sc2C1c1cn(-c2ccccc2)nc1-c1ccc(Br)cc1 (centres unmarked)	CA12	enzyme activity	inhibitor	absorbance		0.1 µM	31.5
c1ccc(C2CCN(CCCCn3nnnc3C(c3ccccc3)c3ccccc3)CC2)cc1	SLC6A3	transporter uptake	inhibitor		HEK293	1 µM	93.9
Nc1cc[nH]c(=O)n1	USP51	enzyme activity	inhibitor			5 µM	27
Cc1ccc(-c2nn(-c3ccccc3)cc2C2c3sc(=O)[nH]c3SC3C(=O)N(c4ccccc4)C(=O)C32)cc1 (centres unmarked)	CA12	enzyme activity	inhibitor	absorbance		0.1 µM	33.2
O=C(c1ccc(Cl)cc1)N(Cc1ccccc1)C1CCCCC1	Urotensin-2 receptor (UTS2R, Homo sapiens, UniProt Q9UKP6)	cell-free assay				10 µM	27.3
O=C(CN1CCN(c2ccc(F)cc2)CC1)Nc1cc(Cl)cc(Cl)c1	DRD3	enzyme activity	inhibitor			10 µM	-6.1
Clc1ccc(C(c2ccccc2)c2nnnn2CCCCN2CCN(CCc3ccccc3)CC2)cc1 (centres unmarked)	SLC6A3	transporter uptake	inhibitor		HEK293	1 µM	62.1
CCn1c2ccccc2c2cc(CNCCCN3CCOCC3)ccc21	DRD3	enzyme activity	inhibitor			10 µM	13.5
CCOC(=O)C1CSc2[nH]c(=O)sc2C1c1cn(-c2ccccc2)nc1-c1ccccc1 (centres unmarked)	CA12	enzyme activity	inhibitor	absorbance		10 µM	72.5
O=C(c1ccccc1Cl)N1CCN(CCNc2cc(=O)oc3ccccc23)CC1	DRD3	enzyme activity	inhibitor			10 µM	-5.2
CN(C)C1CCN(CC#Cc2nn(C3CCCC3)c3nc(NCc4ccccc4)ncc23)C1 (centres unmarked)	Calcium/calmodulin-dependent protein kinase type IV (CAMK4, Homo sapiens, UniProt Q16566)	enzyme activity	inhibitor	FRET		10 µM	23
Fc1ccc(C(c2ccc(F)cc2)c2nnnn2CCCCN2CCC(Cc3ccc(Cl)c(Cl)c3)CC2)cc1	SLC6A3	transporter uptake	inhibitor		HEK293	1 µM	68.9
COc1ccc(CCN2C(=O)CC(N3CCN(c4ccc(Cl)cc4)CC3)C2=O)cc1OC (centres unmarked)	DRD3	enzyme activity	inhibitor			10 µM	-14.6
